Assays:
Cannabinoid receptor 1 [1] = molecular target: T1, Cannabinoid receptor 1 (Homo sapiens, UniProt P21554); assay type: functional, cell-based, CHO-K1
[2] = Octanol-water partition coefficient, log D of the compound; assay type: physicochemical
Cannabinoid receptor 1 [3] = molecular target: T1, Cannabinoid receptor 1; assay: Inverse agonist activity at human recombinant CB1 receptor expressed in CHO-K1 cells assessed as stimulation of GTPgammaS binding; assay type: functional, cell-based
In short: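 Membranes came from CHO-K1 cells stably transfected with recombinant human CB1. Efficacy above 100% was taken as inverse agonist activity. IC50 values are the mean of at least two determinations.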

T1 sequence (P21554 whole entry): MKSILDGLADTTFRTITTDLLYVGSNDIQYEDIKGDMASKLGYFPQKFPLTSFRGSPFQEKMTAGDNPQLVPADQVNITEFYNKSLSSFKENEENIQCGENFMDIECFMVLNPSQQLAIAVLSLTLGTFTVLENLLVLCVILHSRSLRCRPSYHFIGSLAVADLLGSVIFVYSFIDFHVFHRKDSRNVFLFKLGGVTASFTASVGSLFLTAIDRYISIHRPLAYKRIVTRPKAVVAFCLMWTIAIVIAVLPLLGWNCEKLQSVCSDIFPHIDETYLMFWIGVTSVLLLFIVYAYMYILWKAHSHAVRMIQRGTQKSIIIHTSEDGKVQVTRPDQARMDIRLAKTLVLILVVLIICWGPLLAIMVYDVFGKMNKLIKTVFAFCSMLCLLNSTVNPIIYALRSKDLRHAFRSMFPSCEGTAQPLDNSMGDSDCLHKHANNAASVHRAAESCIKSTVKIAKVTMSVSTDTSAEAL

## N#CCc1c(C(=O)NC2CCCCCC2)nn(-c2ccccc2Cl)c1-c1ccc(Cl)cc1
Cannabinoid receptor 1 [1]
  IC50: 0.49 nM

## N#CCc1c(C(=O)Nc2ccc(C(F)(F)F)nc2)nn(-c2ccccc2Cl)c1-c1ccc(Cl)cc1
Cannabinoid receptor 1 [1]
  IC50: 14 nM

## N#CCc1c(C(=O)NCc2cccc(Cl)c2)nn(-c2ccccc2Cl)c1-c1ccc(Cl)cc1
Cannabinoid receptor 1 [1]
  IC50: 2.6 nM
[2]
  logD: 4.4

## N#CCc1c(C(=O)NN2CCCCCC2)nn(-c2ccccc2Cl)c1-c1ccc(Cl)cc1
Cannabinoid receptor 1 [1]
  IC50: 0.52 nM

## N#CCc1c(C(=O)N2CCC(c3ccc(F)cc3)C2)nn(-c2ccccc2Cl)c1-c1ccc(Cl)cc1 (stereo not drawn)
Cannabinoid receptor 1 [1]
  IC50: 9.2 nM

## N#CCc1c(C(=O)N[C@@H]2c3ccccc3C[C@@H]2O)nn(-c2ccccc2Cl)c1-c1ccc(Cl)cc1 (single isomer, unassigned)
Cannabinoid receptor 1 [1]
  IC50: 7.8 nM

## N#CCc1c(C(=O)N2CCN(c3ccccc3)CC2)nn(-c2ccccc2Cl)c1-c1ccc(Cl)cc1
Cannabinoid receptor 1 [1]
  IC50: 13 nM

## CN(Cc1ccc(F)cc1)C(=O)c1nn(-c2ccccc2Cl)c(-c2ccc(Cl)cc2)c1CC#N
Cannabinoid receptor 1 [1]
  IC50: 5.6 nM
[2]
  logD: 4.2

## N#CCc1c(C(=O)N2CCN(c3ncccn3)CC2)nn(-c2ccccc2Cl)c1-c1ccc(Cl)cc1
Cannabinoid receptor 1 [1]
  IC50: 3.8 nM

## Cc1cc(CNC(=O)c2nn(-c3ccccc3Cl)c(-c3ccc(Cl)cc3)c2CC#N)no1
Cannabinoid receptor 1 [1]
  IC50: 15 nM

## N#CCc1c(C(=O)Nc2cnc3ccccc3c2)nn(-c2ccccc2Cl)c1-c1ccc(Cl)cc1
Cannabinoid receptor 1 [1]
  IC50: 19 nM
[2]
  logD: 4

## CCC(CC)NC(=O)c1nn(-c2ccccc2Cl)c(-c2ccc(Cl)cc2)c1CC#N
Cannabinoid receptor 1 [1]
  IC50: 5.8 nM

## N#CCc1c(C(=O)N2CCC(O)(Cc3ccccc3)CC2)nn(-c2ccccc2Cl)c1-c1ccc(Cl)cc1
Cannabinoid receptor 1 [1]
  IC50: 3.4 nM

## C[C@H]1CC[C@H](NC(=O)c2nn(-c3ccccc3Cl)c(-c3ccc(Cl)cc3)c2CC#N)CC1
Cannabinoid receptor 1 [1]
  IC50: 1.6 nM

## N#CCc1c(C(=O)NCc2ccc(Cl)cc2Cl)nn(-c2ccccc2Cl)c1-c1ccc(Cl)cc1
Cannabinoid receptor 1 [1]
  IC50: 1.6 nM
[2]
  logD: 4.6

## N#CCc1c(C(=O)NC2CCCCC2)nn(-c2ccccc2Cl)c1-c1ccc(Cl)cc1
Cannabinoid receptor 1 [1]
  IC50: 1.9 nM
[2]
  logD: 3.5

## N#CCc1c(C(=O)NCc2ccccc2F)nn(-c2ccccc2Cl)c1-c1ccc(Cl)cc1
Cannabinoid receptor 1 [1]
  IC50: 4.1 nM
[2]
  logD: 4.1

## N#CCc1c(C(=O)Nc2cccnc2)nn(-c2ccccc2Cl)c1-c1ccc(Cl)cc1
Cannabinoid receptor 1 [1]
  IC50: 57 nM
[2]
  logD: 3.3

## N#CCc1c(C(=O)NCc2ccc(F)c(Br)c2)nn(-c2ccccc2Cl)c1-c1ccc(Cl)cc1
Cannabinoid receptor 1 [1]
  IC50: 0.7 nM
[2]
  logD: 4.4

## N#CCc1c(C(=O)NCCN2CCCCC2)nn(-c2ccccc2Cl)c1-c1ccc(Cl)cc1
Cannabinoid receptor 1 [1]
  IC50: 1110 nM
[2]
  logD: 2.9

## COC(=O)c1ccccc1C1CCN(C(=O)c2nn(-c3ccccc3Cl)c(-c3ccc(Cl)cc3)c2CC#N)CC1
Cannabinoid receptor 1 [1]
  IC50: 2.2 nM

## CC(C)C(NC(=O)c1nn(-c2ccccc2Cl)c(-c2ccc(Cl)cc2)c1CC#N)C(=O)O (stereo not drawn)
Cannabinoid receptor 1 [1]
  IC50: 6250 nM

## N#CCc1c(C(=O)N2CCc3ccc(C(F)(F)F)cc3C2)nn(-c2ccccc2Cl)c1-c1ccc(Cl)cc1
Cannabinoid receptor 1 [1]
  IC50: 2.1 nM

## N#CCc1c(C(=O)N2CCc3ccccc3C2)nn(-c2ccccc2Cl)c1-c1ccc(Cl)cc1
Cannabinoid receptor 1 [1]
  IC50: 5.7 nM

## N#CCc1c(C(=O)Nc2cccnc2Cl)nn(-c2ccccc2Cl)c1-c1ccc(Cl)cc1
Cannabinoid receptor 1 [1]
  IC50: 18 nM
[2]
  logD: 4.4

## N#CCc1c(C(=O)NN2CCOCC2)nn(-c2ccccc2Cl)c1-c1ccc(Cl)cc1
Cannabinoid receptor 1 [1]
  IC50: 71 nM

## N#CCc1c(C(=O)N2Cc3ccc(Br)cc3C2)nn(-c2ccccc2Cl)c1-c1ccc(Cl)cc1
Cannabinoid receptor 1 [1]
  IC50: 0.22 nM

## N#CCc1c(C(=O)N[C@H]2c3ccccc3C[C@H]2O)nn(-c2ccccc2Cl)c1-c1ccc(Cl)cc1 (single isomer, unassigned)
Cannabinoid receptor 1 [1]
  IC50: 1.7 nM

## N#CCc1c(C(=O)NCc2ccc(Br)cc2)nn(-c2ccccc2Cl)c1-c1ccc(Cl)cc1
Cannabinoid receptor 1 [3]
  IC50: 1.2 nM
Cannabinoid receptor 1 [1]
  IC50: 5.8 nM
[2]
  logD: 4.4

## CS(=O)(=O)C1CCN(C(=O)c2nn(-c3ccccc3Cl)c(-c3ccc(Cl)cc3)c2CC#N)CC1
Cannabinoid receptor 1 [1]
  IC50: 17 nM

## N#CCc1c(C(=O)NCc2ccc(F)cc2)nn(-c2ccccc2Cl)c1-c1ccc(Cl)cc1
Cannabinoid receptor 1 [1]
  IC50: 2.1 nM
[2]
  logD: 4.1

## N#CCc1c(C(=O)N2CCC(c3ccc(F)cc3)CC2)nn(-c2ccccc2Cl)c1-c1ccc(Cl)cc1
Cannabinoid receptor 1 [1]
  IC50: 1 nM

## N#CCc1c(C(=O)N2CCCCC2c2ccc(F)cc2)nn(-c2ccccc2Cl)c1-c1ccc(Cl)cc1 (stereo not drawn)
Cannabinoid receptor 1 [1]
  IC50: 23 nM

## N#CCc1c(C(=O)N[C@@H]2C[C@H]3CC[C@@H]2C3)nn(-c2ccccc2Cl)c1-c1ccc(Cl)cc1
Cannabinoid receptor 1 [1]
  IC50: 2.2 nM

## N#CCc1c(C(=O)N2CCC(c3ccccc3C(=O)O)CC2)nn(-c2ccccc2Cl)c1-c1ccc(Cl)cc1
Cannabinoid receptor 1 [1]
  IC50: 2810 nM

## N#CCc1c(C(=O)Nc2ccc(F)cc2)nn(-c2ccccc2Cl)c1-c1ccc(Cl)cc1
Cannabinoid receptor 1 [1]
  IC50: 11 nM
[2]
  logD: 4.2

## N#CCc1c(C(=O)NN2CCCCC2)nn(-c2ccccc2Cl)c1-c1ccc(Cl)cc1
Cannabinoid receptor 1 [1]
  IC50: 7.5 nM
[2]
  logD: 3.6

## N#CCc1c(C(=O)N2Cc3ccc(F)cc3C2)nn(-c2ccccc2Cl)c1-c1ccc(Cl)cc1
Cannabinoid receptor 1 [1]
  IC50: 5.7 nM

## CS(=O)(=O)N1CCC(NC(=O)c2nn(-c3ccccc3Cl)c(-c3ccc(Cl)cc3)c2CC#N)CC1
Cannabinoid receptor 1 [1]
  IC50: 31 nM

## N#CCc1c(C(=O)NCc2ccc(Cl)cc2)nn(-c2ccccc2Cl)c1-c1ccc(Cl)cc1
Cannabinoid receptor 1 [1]
  IC50: 1.2 nM
[2]
  logD: 4.4

## N#CCc1c(C(=O)NC(Cc2ccccc2)C(=O)O)nn(-c2ccccc2Cl)c1-c1ccc(Cl)cc1 (stereo not drawn)
Cannabinoid receptor 1 [1]
  IC50: 4450 nM

## COC(=O)C(NC(=O)c1nn(-c2ccccc2Cl)c(-c2ccc(Cl)cc2)c1CC#N)C(C)C (stereo not drawn)
Cannabinoid receptor 1 [1]
  IC50: 7.3 nM

## N#CCc1c(C(=O)NCCc2ccccc2)nn(-c2ccccc2Cl)c1-c1ccc(Cl)cc1
Cannabinoid receptor 1 [1]
  IC50: 16 nM

## N#CCc1c(C(=O)NCc2c(Cl)cccc2Cl)nn(-c2ccccc2Cl)c1-c1ccc(Cl)cc1
Cannabinoid receptor 1 [1]
  IC50: 7 nM
[2]
  logD: 4.6

## CC(=O)C1CCN(C(=O)c2nn(-c3ccccc3Cl)c(-c3ccc(Cl)cc3)c2CC#N)CC1
Cannabinoid receptor 1 [1]
  IC50: 199 nM

## N#CCc1c(C(=O)N2CCCC2c2ccc(F)cc2)nn(-c2ccccc2Cl)c1-c1ccc(Cl)cc1 (stereo not drawn)
Cannabinoid receptor 1 [1]
  IC50: 27 nM

## COC(=O)C(Cc1ccccc1)NC(=O)c1nn(-c2ccccc2Cl)c(-c2ccc(Cl)cc2)c1CC#N (stereo not drawn)
Cannabinoid receptor 1 [1]
  IC50: 1.2 nM

## N#CCc1c(C(=O)NC2CCc3ccccc32)nn(-c2ccccc2Cl)c1-c1ccc(Cl)cc1 (stereo not drawn)
Cannabinoid receptor 1 [1]
  IC50: 0.41 nM

## N#CCc1c(C(=O)NCc2ccc(Br)cc2F)nn(-c2ccccc2Cl)c1-c1ccc(Cl)cc1
Cannabinoid receptor 1 [1]
  IC50: 0.51 nM
[2]
  logD: 4.5

## N#CCc1c(C(=O)N2CCC(O)(c3ccc(F)cc3)CC2)nn(-c2ccccc2Cl)c1-c1ccc(Cl)cc1
Cannabinoid receptor 1 [1]
  IC50: 3 nM

## N#CCc1c(C(=O)NCc2ccc(C#N)cc2)nn(-c2ccccc2Cl)c1-c1ccc(Cl)cc1
Cannabinoid receptor 1 [1]
  IC50: 4.2 nM
[2]
  logD: 3.8

## N#CCc1ccc(NC(=O)c2nn(-c3ccccc3Cl)c(-c3ccc(Cl)cc3)c2CC#N)cc1
Cannabinoid receptor 1 [1]
  IC50: 55 nM
[2]
  logD: 3.8

## N#CCc1c(C(=O)N2CC[C@@H](OCc3ccc(F)cc3)C2)nn(-c2ccccc2Cl)c1-c1ccc(Cl)cc1
Cannabinoid receptor 1 [1]
  IC50: 20 nM

— ChEMBL document CHEMBL1153177, “Exploring SAR features in diverse library of 4-cyanomethyl-pyrazole-3-carboxamides suitable for further elaborations as CB1 antagonists” (Bioorg Med Chem Lett, 2010)
